Data published in ChEMBL document CHEMBL3046780, “Syntheses and herbicidal activity of new triazolopyrimidine-2-sulfonamides as acetohydroxyacid synthase inhibitor” (Bioorg Med Chem, 2010).

Columns and labels:
Polygonum humifusum [1] = assay: Post-emergence herbicidal activity against Polygonum humifusum assessed as growth inhibition at 75 g ai/ha measured 15 days post compound treatment under green house conditions; type: functional; settings: 360 h, read-out: GI
Method in brief: (§1)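 Compounds formulated as 100 g/L emulsifiable concentrate (DMF solvent, Tween-80 emulsifier), diluted with water, sprayed post-emergence on pot-grown weeds in clay soil (pH 6.5, 1.6% organic matter). Seeds sown 1-3 cm deep, grown at 15-30 °C. Dicots were treated at the 2-leaf stage and monocots at the 1-leaf stage. Untreated and DMF-treated controls were included. Injury was rated visually 15 days after treatment.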

Polygonum humifusum [2] = assay: Post-emergence herbicidal activity against Polygonum humifusum assessed as growth inhibition at 37.5 g ai/ha measured 15 days post compound treatment under green house conditions; type: functional; settings: 360 h, read-out: GI; method in brief: as §1
Galium aparine [3] = assay: Post-emergence herbicidal activity against Galium aparine assessed as growth inhibition at 75 g ai/ha measured 15 days post compound treatment under green house conditions; type: functional; settings: 360 h, read-out: GI; method in brief: as §1
Galium aparine [4] = assay: Post-emergence herbicidal activity against Galium aparine assessed as growth inhibition at 150 g ai/ha measured 15 days post compound treatment under green house conditions; type: functional; settings: 360 h, read-out: GI; method in brief: as §1
Galium aparine [5] = assay: Post-emergence herbicidal activity against Galium aparine assessed as growth inhibition at 37.5 g ai/ha measured 15 days post compound treatment under green house conditions; type: functional; settings: 360 h, read-out: GI; method in brief: as §1
Eclipta prostrata [6] = assay: Post-emergence herbicidal activity against Eclipta prostrata assessed as growth inhibition at 150 g ai/ha measured 15 days post compound treatment under green house conditions; type: functional; settings: 360 h, read-out: GI; method in brief: as §1
Amaranthus retroflexus [7] = assay: Post-emergence herbicidal activity against Amaranthus retroflexus assessed as growth inhibition at 150 g ai/ha measured 15 days post compound treatment under green house conditions; type: functional; settings: 360 h, read-out: GI; method in brief: as §1
Brassica juncea = assay: Post-emergence herbicidal activity against Brassica juncea assessed as growth inhibition at 150 g ai/ha measured 15 days post compound treatment under green house conditions; type: functional; settings: 360 h, read-out: GI; method in brief: as §1
Poa annua = assay: Post-emergence herbicidal activity against Poa annua assessed as growth inhibition at 150 g ai/ha measured 15 days post compound treatment under green house conditions; type: functional; settings: 360 h, read-out: GI; method in brief: as §1
Digitaria sanguinalis = assay: Post-emergence herbicidal activity against Digitaria sanguinalis (hairy crabgrass) assessed as growth inhibition at 150 g ai/ha measured 15 days post compound treatment under green house conditions; type: functional; settings: 360 h, read-out: GI; method in brief: as §1
Echinochloa crus-galli = assay: Post-emergence herbicidal activity against Echinochloa crus-galli (barnyard grass) assessed as growth inhibition at 150 g ai/ha measured 15 days post compound treatment under green house conditions; type: functional; settings: 360 h, read-out: GI; method in brief: as §1
Chenopodium album [8] = assay: Post-emergence herbicidal activity against Chenopodium album assessed as growth inhibition at 37.5 g ai/ha measured 15 days post compound treatment under green house conditions; type: functional; settings: 360 h, read-out: GI; method in brief: as §1
Cyperus iria [9] = assay: Post-emergence herbicidal activity against Cyperus iria assessed as growth inhibition at 150 g ai/ha measured 15 days post compound treatment under green house conditions; type: functional; settings: 360 h, read-out: GI; method in brief: as §1
Cyperus iria [10] = assay: Post-emergence herbicidal activity against Cyperus iria assessed as growth inhibition at 75 g ai/ha measured 15 days post compound treatment under green house conditions; type: functional; settings: 360 h, read-out: GI; method in brief: as §1
Cyperus iria [11] = assay: Post-emergence herbicidal activity against Cyperus iria assessed as growth inhibition at 37.5 g ai/ha measured 15 days post compound treatment under green house conditions; type: functional; settings: 360 h, read-out: GI; method in brief: as §1
Cerastium arvense [12] = assay: Post-emergence herbicidal activity against Cerastium arvense assessed as growth inhibition at 150 g ai/ha measured 15 days post compound treatment under green house conditions; type: functional; settings: 360 h, read-out: GI; method in brief: as §1
Cerastium arvense [13] = assay: Post-emergence herbicidal activity against Cerastium arvense assessed as growth inhibition at 75 g ai/ha measured 15 days post compound treatment under green house conditions; type: functional; settings: 360 h, read-out: GI; method in brief: as §1
Cerastium arvense [14] = assay: Post-emergence herbicidal activity against Cerastium arvense assessed as growth inhibition at 37.5 g ai/ha measured 15 days post compound treatment under green house conditions; type: functional; settings: 360 h, read-out: GI; method in brief: as §1
Polygonum humifusum [15] = assay: Post-emergence herbicidal activity against Polygonum humifusum assessed as growth inhibition at 150 g ai/ha measured 15 days post compound treatment under green house conditions; type: functional; settings: 360 h, read-out: GI; method in brief: as §1
Eclipta prostrata [16] = assay: Post-emergence herbicidal activity against Eclipta prostrata assessed as growth inhibition at 75 g ai/ha measured 15 days post compound treatment under green house conditions; type: functional; settings: 360 h, read-out: GI; method in brief: as §1
Eclipta prostrata [17] = assay: Post-emergence herbicidal activity against Eclipta prostrata assessed as growth inhibition at 37.5 g ai/ha measured 15 days post compound treatment under green house conditions; type: functional; settings: 360 h, read-out: GI; method in brief: as §1
Rumex acetosa [18] = assay: Post-emergence herbicidal activity against Rumex acetosa assessed as growth inhibition at 150 g ai/ha measured 15 days post compound treatment under green house conditions; type: functional; settings: 360 h, read-out: GI; method in brief: as §1
Rumex acetosa [19] = assay: Post-emergence herbicidal activity against Rumex acetosa assessed as growth inhibition at 75 g ai/ha measured 15 days post compound treatment under green house conditions; type: functional; settings: 360 h, read-out: GI; method in brief: as §1
Rumex acetosa [20] = assay: Post-emergence herbicidal activity against Rumex acetosa assessed as growth inhibition at 37.5 g ai/ha measured 15 days post compound treatment under green house conditions; type: functional; settings: 360 h, read-out: GI; method in brief: as §1
Amaranthus retroflexus [21] = assay: Post-emergence herbicidal activity against Amaranthus retroflexus assessed as growth inhibition at 75 g ai/ha measured 15 days post compound treatment under green house conditions; type: functional; settings: 360 h, read-out: GI; method in brief: as §1
Amaranthus retroflexus [22] = assay: Post-emergence herbicidal activity against Amaranthus retroflexus assessed as growth inhibition at 37.5 g ai/ha measured 15 days post compound treatment under green house conditions; type: functional; settings: 360 h, read-out: GI; method in brief: as §1
Chenopodium album [23] = assay: Post-emergence herbicidal activity against Chenopodium album assessed as growth inhibition at 150 g ai/ha measured 15 days post compound treatment under green house conditions; type: functional; settings: 360 h, read-out: GI; method in brief: as §1
Chenopodium album [24] = assay: Post-emergence herbicidal activity against Chenopodium album assessed as growth inhibition at 75 g ai/ha measured 15 days post compound treatment under green house conditions; type: functional; settings: 360 h, read-out: GI; method in brief: as §1
[25] = molecular target: T1, Acetolactate synthase, chloroplastic (Arabidopsis thaliana, UniProt P17597)
T1 sequence (P17597 whole entry): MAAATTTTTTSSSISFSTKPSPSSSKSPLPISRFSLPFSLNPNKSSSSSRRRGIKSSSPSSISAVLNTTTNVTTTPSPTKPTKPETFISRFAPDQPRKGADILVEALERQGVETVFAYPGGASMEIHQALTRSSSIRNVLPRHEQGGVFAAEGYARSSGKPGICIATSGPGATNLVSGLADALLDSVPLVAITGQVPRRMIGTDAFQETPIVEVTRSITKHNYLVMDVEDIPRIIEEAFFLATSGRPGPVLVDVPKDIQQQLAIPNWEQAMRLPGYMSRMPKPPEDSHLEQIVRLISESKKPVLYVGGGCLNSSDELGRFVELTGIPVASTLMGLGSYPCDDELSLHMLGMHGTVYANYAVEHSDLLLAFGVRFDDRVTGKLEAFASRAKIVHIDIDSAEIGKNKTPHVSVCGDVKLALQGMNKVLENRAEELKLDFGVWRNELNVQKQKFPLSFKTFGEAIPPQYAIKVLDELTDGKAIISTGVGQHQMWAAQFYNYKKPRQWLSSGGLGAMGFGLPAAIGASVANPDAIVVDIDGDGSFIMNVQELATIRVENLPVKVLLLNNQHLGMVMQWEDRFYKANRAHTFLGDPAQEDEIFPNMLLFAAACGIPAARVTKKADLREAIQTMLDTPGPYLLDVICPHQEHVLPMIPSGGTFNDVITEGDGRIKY

Cc1nc(C(F)(F)F)cc2nc(S(=O)(=O)Nc3c(F)cccc3F)nn12
inhibition of growth at 75 g/ha (Polygonum humifusum [1]): < 50%
inhibition of growth at 37.5 g/ha (Polygonum humifusum [2]): < 50%
inhibition of growth at 75 g/ha (Galium aparine [3]): ≥ 80%
inhibition of growth at 150 g/ha (Galium aparine [4]): ≥ 80%
inhibition of growth at 37.5 g/ha (Galium aparine [5]): 50%
inhibition of growth at 150 g/ha (Eclipta prostrata [6]): ≥ 80%
inhibition of growth at 150 g/ha (Amaranthus retroflexus [7]): < 50%
inhibition of growth at 150 g/ha (Brassica juncea): ≥ 80%
inhibition of growth at 150 g/ha (Poa annua): < 50%
inhibition of growth at 150 g/ha (Digitaria sanguinalis): < 50%
inhibition of growth at 150 g/ha (Echinochloa crus-galli): < 50%
inhibition of growth at 37.5 g/ha (Chenopodium album [8]): ≥ 80%
inhibition of growth at 150 g/ha (Cyperus iria [9]): < 50%
inhibition of growth at 75 g/ha (Cyperus iria [10]): < 50%
inhibition of growth at 37.5 g/ha (Cyperus iria [11]): < 50%
inhibition of growth at 150 g/ha (Cerastium arvense [12]): 50%
inhibition of growth at 75 g/ha (Cerastium arvense [13]): 50%
inhibition of growth at 37.5 g/ha (Cerastium arvense [14]): 50%
inhibition of growth at 150 g/ha (Polygonum humifusum [15]): 50%
inhibition of growth at 75 g/ha (Eclipta prostrata [16]): ≥ 80%
inhibition of growth at 37.5 g/ha (Eclipta prostrata [17]): 50%
inhibition of growth at 150 g/ha (Rumex acetosa [18]): 50%
inhibition of growth at 75 g/ha (Rumex acetosa [19]): 50%
inhibition of growth at 37.5 g/ha (Rumex acetosa [20]): 50%
inhibition of growth at 75 g/ha (Amaranthus retroflexus [21]): < 50%
inhibition of growth at 37.5 g/ha (Amaranthus retroflexus [22]): < 50%
inhibition of growth at 150 g/ha (Chenopodium album [23]): ≥ 90%
inhibition of growth at 75 g/ha (Chenopodium album [24]): ≥ 80%
Ki [25]: 70.6 µM
